Experimental findings from PubChem BioAssay are described below.

Activity calls are given as the source filed them.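 How the source made its calls, unless noted: active means inhibition above 20% together with a positive visual image hit; inconclusive means visual image hit but inhibition not above 20%; inactive means no visual image hit.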

A short description of test [1]: inhibitors of TNFa-induced NFkB p65 translocation, primary screen, imaging, HUVEC, MLSMR starter and 10KST1 sets (AID 438).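 Further: compound added about 3h40 before a 20 min TNFalpha stimulation.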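 On inhibition: signal is the nuclear over cytoplasmic p65 intensity ratio per well.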 The conditions noted are these: HUVEC TNFa-induced p65 nuclear translocation; cell count: measured here: nuclei count (cytotoxicity indicator), at 2.08 µM; inhibition: at 2 µM, stronger effect = higher value, 0% TNFa-plus-vehicle, 100% no-TNFa wells.
Test [2] is described as follows: reduction of polyQ htt aggregates in cells – imaging, exon1htt(103Q)mCFP cells, high-content imaging, primary screen (AID 483;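 active means visual image review flags a hit and inhibition of aggregation exceeds 20%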;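 further: compound exposure lasted 3 days before fixation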;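 on nuclei count: percent of the per-plate median nuclei count of sample wells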). The note with it: exon1htt(103Q)mCFP cell line, aggregate imaging, at 2 µM; inhibition of aggregation: stronger effect = higher value; nuclei count: measured here: cell count, toxicity.
A short description of test [3]: endothelial E-selectin expression blockers – imaging, HUVEC, immunofluorescence, MLSMR starter and 10KST1 sets, primary screen (AID 487;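 active means visually confirmed hit in the image check and inhibition above 20%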;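 on inhibition: signal is fraction of cell area covered by stained E-selectin grains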;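 on nuclei count: 100% = median nuclei count of all wells on the same plate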). The conditions noted are these: HUVEC TNFalpha-induced E-selectin immunofluorescence imaging, at 2 µM; inhibition: stronger effect = higher value; nuclei count: measured here: cell number, toxicity.
Test [4] has as its target Voltage-gated potassium channel subunit beta-2 (Rattus norvegicus) (UniProt P62483). Nature of the test: inhibitors of rat Kvbeta2 reductase activity – biochemical, NADPH fluorescence, primary screen (AID 622;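 active means fluorescence slope higher than the sample average by over 3 SD, cut at about -0.22 in these data, passing the limit was not always enough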;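 further: slope of raw intensity against log time taken from 70 to 1610 s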). The note with it: recombinant KvBeta, 4-cyanobenzaldehyde reduction, at 10 µM, stronger effect = higher value.
The target is the same in test [5]. Nature of the test: enhancers of rat Kvbeta2 NADPH turnover – biochemical, NADPH fluorescence, primary screen (AID 623;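 active means NADPH fluorescence slope more negative than the mean of all samples by about 3 SD, 99.7% confidence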;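 further: fluorescence intensity change per second fitted from 20 to 320 s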). The conditions noted are these: Recombinant KvBeta, NADPH fluorescence decrease slope, 10 min; at 10 µM; stronger effect = lower value.
Test [6] concerns the target Muscarinic acetylcholine receptor M4 (Homo sapiens) (UniProt P08173). Nature of the test: M4-linked GIRK flux change, two-sided – cell-based, HEK293 M4/GIRK, thallium flux, BTC-AM, M4 allosteric agonist project, primary screen (AID 625;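 active means fluorescence slope after compound addition differing from the mean of all tested samples at 99.7% confidence, mostly higher but some lower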;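 further: thallium influx through GIRK channels coupled to M4 in HEK293 cells with BTC-AM dye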). The note with it: at 10 µM, actives lie on both sides. The gist of the method:
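Material – HEK293 cells with M4 receptor and GIRK channels · Buffer or medium – pH 7.3 thallium assay buffer · Doses – one dose, 10 µM final · Timing – cells overnight at 37 °C, BTC-AM loading 1 h, reads 2 min total · Measured by – kinetic fluorescence with BTC-AM dye · Controls – carbachol and DMSO controls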

A short description of test [7]: blockers of RIG-like receptor reporter activation – cell-based, Sendai virus stimulus, luciferase, 10K MLSCN set, TLR/RLR signaling modifier project, primary screen (AID 602276;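 active means inhibition at or above 50% at 10 µM; inactive means inhibition below 50%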;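 further: firefly luciferase from ISG56 promoter only with Renilla not read in this screen; 0% = Sendai virus plus DMSO and 100% = medium plus DMSO without virus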). The conditions noted are these: HEK293 RL24 IRF3 luciferase reporter, at 10 µM, stronger effect = higher value. On the technique in general: Reporter assays use an easily measured gene product as a stand-in for the process of interest.

A short description of test [8]: TLR3 IRF3 reporter activation blockers – cell-based, poly I:C stimulus, luciferase, 10K MLSCN set, primary screen (AID 602277;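 active means inhibition of the reporter signal at or above 50%; inactive means inhibition below 50%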). The note with it: HEK293-TLR3 RL24 IRF3 luciferase reporter, at 10 µM, stronger effect = higher value.

Chain of Voltage-gated potassium channel subunit beta-2 (Rattus norvegicus) (P62483 whole entry, looked up): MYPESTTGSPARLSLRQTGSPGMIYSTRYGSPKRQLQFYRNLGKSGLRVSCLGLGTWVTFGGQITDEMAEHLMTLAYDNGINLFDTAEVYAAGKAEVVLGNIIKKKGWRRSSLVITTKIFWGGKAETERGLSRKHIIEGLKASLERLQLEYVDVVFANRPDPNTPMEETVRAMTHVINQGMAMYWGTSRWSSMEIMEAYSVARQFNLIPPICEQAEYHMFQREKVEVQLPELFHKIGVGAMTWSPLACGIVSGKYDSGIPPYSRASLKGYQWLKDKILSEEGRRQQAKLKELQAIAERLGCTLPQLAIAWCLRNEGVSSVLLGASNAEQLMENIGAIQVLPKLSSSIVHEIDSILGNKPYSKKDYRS
Chain of Muscarinic acetylcholine receptor M4 (Homo sapiens) (P08173 whole entry, looked up): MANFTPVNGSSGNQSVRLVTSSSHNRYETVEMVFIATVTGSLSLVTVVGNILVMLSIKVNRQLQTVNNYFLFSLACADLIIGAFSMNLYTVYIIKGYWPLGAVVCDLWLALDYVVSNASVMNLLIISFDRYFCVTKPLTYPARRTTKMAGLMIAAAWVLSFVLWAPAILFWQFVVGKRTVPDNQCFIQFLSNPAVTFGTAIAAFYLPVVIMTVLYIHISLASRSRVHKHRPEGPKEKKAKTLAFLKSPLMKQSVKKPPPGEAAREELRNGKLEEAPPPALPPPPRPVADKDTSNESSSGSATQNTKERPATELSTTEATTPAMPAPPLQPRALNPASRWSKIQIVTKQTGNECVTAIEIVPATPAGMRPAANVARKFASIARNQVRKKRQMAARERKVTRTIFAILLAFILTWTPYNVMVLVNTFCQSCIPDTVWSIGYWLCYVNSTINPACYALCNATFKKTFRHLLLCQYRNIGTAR

As to `CC1(C)CC(=O)C2=C(C1)Nc1nc(SCCN3CCOCC3)[nH]c(=O)c1C2c1cccs1` (centres undefined), the cell count in test [1] amounted to 549. Also, the inhibition in test [1] was -8.4% (inactive); in test [3] it was -42.7% (inactive); in test [7], -3.95% (inactive); in test [8], -12.2% (inactive). In test [2], the inhibition of aggregation is -11.8% (inactive). The nuclei count in test [2] was determined as 50.7%; in test [3], 104%. In addition, the fluorescence slope in test [4] was -0.57 (inactive); in test [6], 0.00647 (inactive). Further, the NADPH fluorescence slope in test [5] was -3e-05 (inactive).

`c1ccc(Cn2nnc3c(N4CCC5(CC4)OCCO5)ncnc32)cc1`: the cell count in test [1] was determined as 382. Besides, the inhibition was -1.3% (inactive) in test [1], -346% (inactive) in test [3], 3.41% (inactive) in test [7] and 6.57% (inactive) in test [8]. In test [2], the inhibition of aggregation was 0.3% (inactive). For the same compound, the nuclei count in test [2] was found to be 103%; in test [3], 144%. Besides, the results for the fluorescence slope in test [4] and in test [6] were -0.522 (inactive) and 0.00535 (inactive), respectively. Besides, the NADPH fluorescence slope in test [5] was -5.2e-05 (inactive).

For the compound `O=S(=O)(Cc1ccc(Cl)cc1)Nc1ccc2c(c1)OCO2`, the cell count in test [1] amounted to 291. Further, the inhibition in test [1] was -12.5% (inactive); in test [3], -35.3% (inactive); in test [7] it was 7.86% (inactive); in test [8] it was 9.38% (inactive). Moreover, the inhibition of aggregation in test [2] is 10.4% (inactive). Also, the nuclei count came out at 99.4% in test [2] and 123% in test [3]. Moreover, the figures for the fluorescence slope in test [4] and in test [6] were -0.454 (inactive) and 0.00401 (inactive), respectively. Also, the NADPH fluorescence slope in test [5] was -5.8e-05 (inactive).

`Cc1cccc(C)c1NC(=O)CC(NCc1ccco1)C(=O)O` (centres undefined): the cell count in test [1] is 623. Besides, the inhibition in test [1] is -8.3% (inactive); in test [3], 26.5% (inactive); in test [7], 10.4% (inactive); in test [8], 23.1% (inactive). Moreover, the inhibition of aggregation in test [2] is -5.4% (inactive). In addition, the results for the nuclei count in test [2] and in test [3] were 71.3% and 105%, respectively. The fluorescence slope is -0.364 (inactive) in test [4] and 0.00596 (inactive) in test [6]. Further, the NADPH fluorescence slope in test [5] was -6.5e-05 (inactive).

For the compound `O=C(Nc1nc(-c2ccccc2)cs1)C1CCCCN1S(=O)(=O)c1ccccc1` (centres undefined), the cell count in test [1] is 509. Further, the inhibition is 6.9% (inactive) in test [1], -18.7% (inactive) in test [3], -0.318% (inactive) in test [7] and 1.39% (inactive) in test [8]. The inhibition of aggregation in test [2] is -0.8% (inactive). In addition, the nuclei count is 101% in test [2] and 96.2% in test [3]. Further, the fluorescence slope is -0.659 (inactive) in test [4] and 0.00633 (inactive) in test [6]. In test [5], the NADPH fluorescence slope is 1.4e-05 (inactive).

As to `COc1cc(CNc2ccc(N3CCOCC3)c(C(=O)O)c2)ccc1OCC(N)=O`, the cell count in test [1] is 362. Also, the inhibition in test [1] was -2.2% (inactive); in test [3], 26.6% (inactive); in test [7], 5.32% (inactive); in test [8], 9.86% (inactive). Moreover, the inhibition of aggregation in test [2] was -15.5% (inactive). Further, the values for the nuclei count in test [2] and in test [3] were 99.3% and 98.6%, respectively. In addition, the fluorescence slope is -0.343 (inactive) in test [4] and 0.00665 (inactive) in test [6]. For the same compound, the NADPH fluorescence slope in test [5] is 0.000117 (inactive).

Consider `CC(=O)Nc1ccc(S(=O)(=O)n2nc(C)cc2C)cc1`, for which the cell count in test [1] came to 495. Further, the inhibition in test [1] is -20.7% (inactive); in test [3], -163% (inactive); in test [7], 10% (inactive); in test [8] it was 7.63% (inactive). In addition, the inhibition of aggregation in test [2] was -16.2% (inactive). For the same compound, the nuclei count in test [2] was determined as 108%; in test [3], 105%. The fluorescence slope was -0.546 (inactive) in test [4] and 0.00409 (inactive) in test [6]. Also, the NADPH fluorescence slope in test [5] was -0.000136 (inactive).

On to `COc1ccc2c(c1)CCc1c(C(=O)NCc3cccnc3)noc1-2`, for which the cell count in test [1] is 358. The inhibition is 5.4% (inactive) in test [1], -85.6% (inactive) in test [3], -37.2% (inactive) in test [7] and -67.9% (inactive) in test [8]. Besides, in test [2], the inhibition of aggregation is -6.5% (inactive). Besides, the nuclei count came out at 103% in test [2] and 89.1% in test [3]. Moreover, the fluorescence slope in test [4] was -0.462 (inactive); in test [6], 0.00462 (inactive). For the same compound, the NADPH fluorescence slope in test [5] is -0.000203 (inactive).

In the case of `CC(=O)Nc1ccc(Cl)cc1C(=O)O`, in test [1], the cell count is 236. In addition, the inhibition in test [1] was 1.3% (inactive); in test [3], 35.3% (inactive); in test [7] it was 20.8% (inactive); in test [8], 16.7% (inactive). In addition, the inhibition of aggregation in test [2] is -13.3% (inactive). Further, the nuclei count in test [2] was 74.7%; in test [3], 74.6%. The fluorescence slope in test [4] is -0.519 (inactive); in test [6], 0.00503 (inactive). Moreover, in test [5], the NADPH fluorescence slope is 8e-06 (inactive).

Consider `CC1CN(c2c3c(nc4ncnn24)CCCC3)CC(C)O1` (centres undefined), for which the cell count in test [1] was 752. Besides, the inhibition in test [1] is 0% (inactive); in test [3], -31.5% (inactive); in test [7] it was 14.7% (inactive); in test [8], 21.5% (inactive). Also, the inhibition of aggregation in test [2] is -14.4% (inactive). In addition, the nuclei count stood at 99.9% in test [2] and 106% in test [3]. The fluorescence slope in test [4] is -0.481 (inactive); in test [6], 0.00504 (inactive). The NADPH fluorescence slope in test [5] is 3.1e-05 (inactive).

Consider `COC(=O)c1ccc2ncccc2c1`, for which, in test [1], the cell count came to 378. Moreover, the inhibition in test [1] was 2.6% (inactive); in test [3], -10.4% (inactive); in test [7] it was -15.2% (inactive); in test [8] it was -24.8% (inactive). Moreover, the inhibition of aggregation in test [2] is 9.1% (inactive). Further, the results for the nuclei count in test [2] and in test [3] were 106% and 95.7%, respectively. Besides, the fluorescence slope is -0.536 (inactive) in test [4] and 0.00451 (inactive) in test [6]. Besides, the NADPH fluorescence slope in test [5] is -8.5e-05 (inactive).

With `COc1cc(C)nc(OCCNC(=O)COc2ccc(Cl)cc2C)n1`, the cell count in test [1] stood at 705. Moreover, the inhibition in test [1] was 23.3% (active); in test [3], -53.9% (inactive); in test [7] it was -3.41% (inactive); in test [8], -6.37% (inactive). For the same compound, in test [2], the inhibition of aggregation is -16% (inactive). Moreover, the nuclei count in test [2] is 109%; in test [3] it was 123%. Further, the fluorescence slope is -0.499 (inactive) in test [4] and 0.00677 (inactive) in test [6]. In addition, the NADPH fluorescence slope in test [5] is 0.00012 (inactive).

Regarding `CCOC(=O)C1=C(C)N(C)C(C)=C(C(=O)OCC)C1c1cccnc1`, the cell count in test [1] is 366. The inhibition in test [1] was -5.2% (inactive); in test [3], -55.9% (inactive); in test [7], -2.74% (inactive); in test [8], 6.76% (inactive). In test [2], the inhibition of aggregation was -14.4% (inactive). In addition, the results for the nuclei count in test [2] and in test [3] were 93.8% and 115%, respectively. Further, the fluorescence slope in test [4] is -0.5 (inactive); in test [6], 0.00631 (inactive). The NADPH fluorescence slope in test [5] was -2.2e-05 (inactive).

As for `CN(C)/C=C(\C#N)c1nc2ccccc2[nH]1`, the cell count in test [1] stood at 468. The inhibition was 11.9% (inactive) in test [1], -7.3% (inactive) in test [3], -21.4% (inactive) in test [7] and -44.6% (inactive) in test [8]. Moreover, the inhibition of aggregation in test [2] is -17.2% (inactive). Besides, the nuclei count in test [2] was 67.1%; in test [3] it was 112%. The fluorescence slope in test [4] was -0.532 (inactive); in test [6] it was 0.00457 (inactive). In addition, the NADPH fluorescence slope in test [5] was -3.9e-05 (inactive).

What is called inhibition is the relative decrease from the control value, in per cent.
